Only some compounds are listed: those with a hit (about 2.2% of all), similar ones and a draw of the others.
Rin1 Abl inh: blocks binding of human Rin1 to Abl. P00519+Q13671. AID 588664. TR-FRET Rin1/Abl binding, biochemical. inhibition, % at 7.35 µM. 360,000 compounds, 0.4% hits; in the data active = inhibition above about 5%, passing the limit was not always enough
GSTO1 inh: counter-screen for RBBP9 inhibitors: inhibitors of human GSTO1; recombinant GSTO1, activity-based probe fluorescence polarization; inhibition, % at 5.96 µM; 300,000 compounds, 1.1% hits;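 active = inhibition above the campaign mean inhibition plus 3 SD, cut at about 35% in these data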;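 also: 0% = GSTO1-1 with DMSO and 100% = wells lacking GSTO1-1 enzyme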
UBC9 SUMO inh: SUMOylation inhibition. P63279. HTRF SUMOylation assay, SAE1/SAE2 + UBC9, in vitro. inhibition, % at 35 µM. AID 2006. 290,000 compounds, 0.36% hits; in the data active = inhibition above about 50%, passing the limit was not always enough; inconclusive = no clear call, values can overlap the other calls
Apaf1 inhib: inhibitors of human Apaf-1 apoptosome. O14727. inhibition, % at 20 µM. 330,000 compounds, 0.71% hits. reconstituted apoptosome caspase-3 activity, DEVD-Rh110 fluorescence; active = inhibition of at least 40% at 20 µM;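 also: plate controls were DMSO wells for no effect and DEVD-CHO caspase inhibitor wells for full effect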
Target sequence (O14727 whole entry, looked up): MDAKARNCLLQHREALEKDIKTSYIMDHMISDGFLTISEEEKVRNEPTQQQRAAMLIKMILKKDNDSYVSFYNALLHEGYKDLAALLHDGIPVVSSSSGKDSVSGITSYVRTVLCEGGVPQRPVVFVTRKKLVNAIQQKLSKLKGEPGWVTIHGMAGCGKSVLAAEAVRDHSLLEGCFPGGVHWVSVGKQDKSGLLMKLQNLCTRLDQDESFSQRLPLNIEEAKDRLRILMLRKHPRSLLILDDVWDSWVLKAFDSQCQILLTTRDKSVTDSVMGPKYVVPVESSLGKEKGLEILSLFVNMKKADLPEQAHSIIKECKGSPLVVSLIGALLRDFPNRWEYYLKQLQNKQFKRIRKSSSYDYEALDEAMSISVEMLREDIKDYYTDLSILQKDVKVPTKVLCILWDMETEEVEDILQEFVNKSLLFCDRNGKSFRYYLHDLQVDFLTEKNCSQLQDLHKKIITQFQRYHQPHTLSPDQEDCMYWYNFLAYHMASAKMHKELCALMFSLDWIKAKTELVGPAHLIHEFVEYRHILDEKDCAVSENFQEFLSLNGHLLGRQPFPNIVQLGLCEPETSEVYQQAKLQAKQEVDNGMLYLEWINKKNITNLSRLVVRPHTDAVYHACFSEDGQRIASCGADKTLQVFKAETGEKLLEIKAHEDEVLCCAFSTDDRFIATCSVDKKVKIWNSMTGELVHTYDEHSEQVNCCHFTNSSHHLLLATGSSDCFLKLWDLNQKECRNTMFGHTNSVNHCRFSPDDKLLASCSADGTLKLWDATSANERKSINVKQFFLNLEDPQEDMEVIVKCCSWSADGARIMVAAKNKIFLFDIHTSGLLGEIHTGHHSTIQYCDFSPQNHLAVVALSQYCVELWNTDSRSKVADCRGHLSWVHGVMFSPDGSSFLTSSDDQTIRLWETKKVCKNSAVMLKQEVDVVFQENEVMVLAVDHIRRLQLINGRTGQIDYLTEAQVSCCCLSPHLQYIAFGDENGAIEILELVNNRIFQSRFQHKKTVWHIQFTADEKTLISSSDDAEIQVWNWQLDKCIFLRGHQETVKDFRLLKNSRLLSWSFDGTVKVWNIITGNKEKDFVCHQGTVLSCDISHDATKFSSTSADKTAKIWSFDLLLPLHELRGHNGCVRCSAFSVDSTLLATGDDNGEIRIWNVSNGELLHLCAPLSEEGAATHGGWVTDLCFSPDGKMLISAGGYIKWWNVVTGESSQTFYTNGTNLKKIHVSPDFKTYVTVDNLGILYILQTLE
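Medium: Hepes buffer, pH 7.5 / System: biochemical Apaf-1 apoptosome reconstitution / Measured by: Rh110 fluorescence, excitation 480 nm, emission 540 nm / Times: compound with Apaf-1, dATP, procaspase-3 30 min, then 50 min reaction, room temperature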
PAD4 inh: blocks human protein arginine deiminase 4; recombinant PAD4, RCA probe fluorescence polarization; AID 485272; Q9UM07; inhibition, % at 6.36 µM; 330,000 compounds, 0.41% hits;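 active = percent inhibition above a cutoff equal to the mean of all tested compounds plus 3 SD, cut at about 15% in these data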;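 also: 0% = PAD4 with RCA probe and DMSO and 100% = probe without PAD4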
UBC13 inh: human UBC13 polyubiquitination inhibition; UBC13 polyubiquitin chain formation, TR-FRET; inhibition, % at 20 µM; 330,000 compounds, 0.47% hits; AID 485273; in the data active = inhibition above about 45%, passing the limit was not always enough; inconclusive = no clear call, values can overlap the other calls
* = called active by the depositor; ? = inconclusive; nt = not tested or not shown.

SMILES	Rin1 Abl inh	GSTO1 inh	UBC9 SUMO inh	Apaf1 inhib	PAD4 inh	UBC13 inh
Nc1c(O)cccc1C(=O)O	-1.6	75.9*	nt	53.4*	13.2	-16.1
COc1ccc(CCN2CC(C(=O)NCCN3CCCC3=O)CCC2=O)cc1 (centres undefined)	1.2	1.7	-10.3	2.4	-1.6	-0.5
O=C(NCCCn1ccnc1)/C(=C\c1ccc(Br)cc1)NC(=O)c1ccccc1F	1.9	3.7	8.8	4.7	0.4	-6.2
C[C@H](CO)N1C[C@H](C)[C@@H](CN(C)S(=O)(=O)c2ccccc2F)OCc2cnnn2CCCC1=O	-1.0	nt	nt	nt	nt	nt
Cn1c(=O)[nH]c(N)c(Br)c1=O	0.9	nt	nt	nt	nt	nt
CC(=O)c1ccc2cc3c(cc2c1)OCO3	-10.7	nt	nt	nt	nt	nt
O=C1C=CC(=O)c2c(O)c(CO)c(CO)c(O)c21	19.7*	nt	nt	nt	nt	nt
COc1ccccc1NS(=O)(=O)c1cccc(C(=O)N2CCN(C/C=C/c3ccccc3)CC2)c1	3.1	-3.8	-10.1	45.8*	0.5	24.0
O=c1oc2c3c4c(cc2s1)CCCN4CCC3	4.4	50.6*	77.6*	11.1	3.2	-17.8
Cc1cc(C(=O)CSc2nnnn2C)c(C)n1-c1cccc(F)c1	1.4	33.8	14.2	-19.5	0.8	5.3
Oc1c(C=NCc2ccncc2)sc2ccccc12	nt	3.5	14.1	2.8	15.6*	-3.3
O=C(OCCOc1ccccc1)c1cc(S(=O)(=O)N2CCOCC2)c(Cl)cc1Cl	0.6	nt	nt	nt	nt	nt
Fc1ccc(NC(=S)Nc2cccc3ccccc23)cc1F	-5.3	8.0	76.6	80.6*	1.0	-31.6
CC(=O)Nc1ccc(S(=O)(=O)Nc2ccc3c(c2)CCC3)cc1	-0.1	34.9*	-4.5	11.4	2.7	-6.3
COc1ccc(C)cc1N(C(=O)c1ccccc1)c1nc2ccccc2s1	-2.8	-0.7	-4.5	4.1	-2.1	8.1
Cc1ccc(C(=O)CSc2nnc(CNc3nc(-c4ccccc4)cs3)n2C)cc1	-4.0	36.9*	1.6	25.2	2.4	-1.3
COc1ccc(OC)c(NC(=O)c2cc(S(=O)(=O)NCc3ccco3)ccc2F)c1	0.2	35.6*	1.7	-7.7	-0.8	39.4
Cc1ccc(S(=O)(=O)NN2C(=O)/C(=C/c3cccs3)SC2=S)cc1	-3.4	37.0*	18.7	9.7	-9.1	-14.8
Cc1ccc(/C=C2\SC(=S)N(NS(=O)(=O)c3ccc(C)cc3)C2=O)cc1	-0.9	30.0	33.1	5.2	-4.5	-12.7
Oc1ccc(N=C/C=C/c2cccc(Br)c2)cc1-c1nc2ccccc2s1	-5.7	35.2*	37.5	4.8	0.4	-13.6
O=C(CSc1nc2ccccc2c(=O)n1CC1CCCO1)NCC1CCCO1 (centres undefined)	-1.6	3.4	5.5	-5.3	4.0	0.4
CCN(C(=O)Cn1cc(C(F)(F)F)ccc1=O)C1CCS(=O)(=O)C1 (centres undefined)	4.1	nt	nt	nt	nt	nt
CC(=O)N(C1=C(N)C(=O)c2ccccc2C1=O)C(C)C	-1.1	28.2	10.4	35.3	-13.4	-36.2
CC1CCCCN1S(=O)(=O)c1ccc(C(=O)N(CCCN(C)C)c2nc3ccc(Br)cc3s2)cc1 (centres undefined)	4.8	-4.4	10.8	67.3*	7.0	51.7*
C#CCOCCOCCOCCNc1nc(N2CCN(C(=O)C([C@@H](C)O)n3cc([C@@H](N)CCCCN)nn3)CC2)nc(N2CCN(C(=O)[C@H](CCC(=O)O)n3cc([C@@H](N)[C@H](C)CC)nn3)CC2)n1 (some centres undefined)	-0.1	nt	nt	-0.8	-0.8	12.9
SMILES	Rin1 Abl inh	GSTO1 inh	UBC9 SUMO inh	Apaf1 inhib	PAD4 inh	UBC13 inh
O=C(O)c1cc(-c2ccc(/C=N/NC(=S)Nc3ccccc3)o2)ccc1Cl	3.4	48.2*	-2.9	8.9	-2.3	-11.5
COc1ccc(Cn2c(SCc3ccccc3C)nc3cc(OC)c(OC)cc3c2=N)cc1	-1.6	-5.4	-22.1	69.7*	-1.3	34.2
COc1ccc(/C=C/C(=O)NC(=S)Nc2ccc(S(=O)(=O)N=C(N)N)cc2)cc1OC	5.3	-12.7	13.3	-36.8	3.2	-22.2
O=C(Cn1ncc2c1-c1ccccc1OC2)Nc1ccc(S(=O)(=O)N2CCCCC2)cc1	12.4*	-10.6	-5.6	16.6	-0.5	-6.6
Oc1ccc(C[C@H]2CNCCN2CCc2cccc(F)c2)cc1	-0.7	0.8	nt	0.2	0.9	-0.3
Cc1ccc(OC(C)C(=O)Nc2ncc(Cl)cc2Cl)c([N+](=O)[O-])n1 (centres undefined)	0.7	nt	nt	10.3	-1.2	-7.7
O=C1NC(=S)S/C1=C\c1ccc(SCc2ccco2)o1	11.8*	-128.4	62.8*	nt	-28.6	nt
CNc1ccc(Br)cc(C(=O)/C=C/c2ccc(Cl)cc2Cl)c1=O	3.3	35.0*	40.7	33.4	-7.5	-28.7
CC(=O)Nc1cccc(-c2cc(N3CCN(CCO)CC3)n3nccc3n2)c1	-3.7	nt	nt	nt	nt	nt
Cc1cc(C(=O)N2CCC2(C)C(=O)NS(=O)(=O)c2cccc(Cl)c2)nn1C (centres undefined)	-1.2	nt	nt	nt	nt	nt
O=C(O)CCCNc1cc(N2CCC3(CC2)OCCO3)c2noc3c2c1C(=O)c1ccccc1-3	nt	53.5*	38.2	-11.0	17.7*	-167.8
NC1=NC2OC(CO)C(O)C2O1 (centres undefined)	-2.6	nt	nt	nt	nt	nt
CCCC(=O)NC(c1ccccc1Cl)c1ccc2cccnc2c1O (centres undefined)	0.4	6.9	92.8*	-4.3	3.3	-38.2
Cc1nnc(N2CCCC(C(=O)NCc3ccc(OC(C)C)cc3)C2)c2nn(-c3ccccc3)c(C)c12 (centres undefined)	32.3*	0.9	1.3	28.5	0.1	13.7
Cc1ccc(N2C(=O)[C@@H]3[C@H](C2=O)C2c4ccccc4C=CN2[C@@H]3C(=O)c2ccco2)c(C)c1 (some centres undefined)	5.2	28.5	45.5	87.0*	-3.2	-26.6
Cn1c(C(=O)N2COCC2(C)C)cc2c(=O)n3ccccc3nc21	-3.9	-1.1	53.1*	3.4	-3.2	0.6
CCCCNC(=O)C1(C)CCCCN1C(=O)c1csnn1 (centres undefined)	2.3	nt	nt	nt	nt	nt
CC(C)c1cc(Nc2cccc(O)c2)cc(C(C)C)c1O	nt	41.7*	2.7	16.2	4.3	-33.3
COc1ccc(N2CCN(C(=O)c3cccc(S(=O)(=O)N4CCCc5ccccc54)c3)CC2)cc1	-0.1	nt	nt	5.3	-3.9	6.4
O=C1/C(=C\c2ccc(O)c(O)c2)C(c2ccccc2)=NN1c1ccccc1	6.9	nt	27.4	nt	nt	nt
Cc1ccc(-n2nnnc2SCC(=O)N2Cc3ccccc3CC2C(=O)O)cc1 (centres undefined)	-3.7	7.0	19.3	-14.0	-3.3	6.7
COc1ccc(/C=N/NC(=O)c2ccc(C)cc2)cc1CN1CCN(c2ccc(F)cc2)CC1	-1.2	-6.3	7.4	10.2	2.1	-9.4
Cn1cccc1/C=N/NC(=O)c1sc2cc(Cl)ccc2c1Cl	nt	1.5	56.4*	2.0	-0.3	-3.0
